Pemphigus Ab inh: human desmoglein-3 autoantibody binding inhibition | P32926 | DSG3-coupled beads, scFv-anti-DSG3-GFP binding, flow cytometry; hits give low values | binding (percent of control), % at 10 µM | 0.48% of 310,000 active | AID 588358;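 active = binding more than 3 SD below its plate's average and above zero; inconclusive = below that plate limit but binding exactly zero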;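 note: hits lower antibody fragment binding to DSG3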
SUMO1 PPI mod: SUMO1-SIM interaction modulation; SUMO1 binding to a labelled peptide, TR-FRET, 1 h; inhibition, % at 20 µM; 0.33% of 360,000 active; AID 602429; in the data active = inhibition above about 37%
Target sequence (P63165 whole entry, looked up): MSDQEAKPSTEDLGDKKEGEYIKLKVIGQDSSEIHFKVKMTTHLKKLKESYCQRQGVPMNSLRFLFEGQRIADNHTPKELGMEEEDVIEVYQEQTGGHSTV
NS3 helicase inh: blocks Hepatitis C virus NS3 helicase unwinding. 0.56% of 290,000 active. inhibition, % at 10.9 µM. NS3 helicase DNA unwinding, Cy5 molecular beacon fluorescence. AID 1800;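 active = inhibition above the mean of all tested compounds plus 3 SD, set per campaign, cut at about 35% in these data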;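 note: 0% = DMSO wells and 100% = thioflavine S control wells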
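test system = hepatitis C virus NS3 helicase domain fragment enzyme | reagent = annealed dual-labelled DNA beacon duplex, ATP-started | times = 1 h at 25 °C | detection = Cy5 fluorescence, 0 and 60 min reads | read-out basis = percent inhibition from t60/t0 fluorescence ratio | control set = DMSO and thioflavine S | replication = one well per compound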
DNMT1 inh: inhibitors of human DNMT1; DNMT1 molecular beacon, Hinp1I cleavage, fluorescence; inhibition (reported as % activation of signal), % at 10 µM; 0.83% of 360,000 active; in the data active = inhibition above about 50%
MBD2 DNA inh: blocks human MBD2 binding to methylated DNA. Q9UBB5. TR-FRET, MBD2 binding to methylated oligonucleotide. inhibition, % at 4.4 µM. 0.31% of 370,000 active; in the data active = inhibition above about 13%
Target sequence (Q9UBB5 whole entry, looked up): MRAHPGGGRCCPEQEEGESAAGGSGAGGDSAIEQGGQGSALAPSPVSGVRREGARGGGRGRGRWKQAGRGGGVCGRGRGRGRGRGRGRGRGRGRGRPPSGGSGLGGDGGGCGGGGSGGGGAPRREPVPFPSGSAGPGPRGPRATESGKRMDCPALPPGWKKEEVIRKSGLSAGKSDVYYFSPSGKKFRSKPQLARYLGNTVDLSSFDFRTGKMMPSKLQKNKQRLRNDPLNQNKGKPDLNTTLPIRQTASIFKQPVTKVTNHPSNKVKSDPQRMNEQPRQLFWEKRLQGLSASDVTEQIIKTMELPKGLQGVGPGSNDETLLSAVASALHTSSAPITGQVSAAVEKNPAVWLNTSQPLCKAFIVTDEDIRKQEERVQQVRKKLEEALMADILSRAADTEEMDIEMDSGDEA
UHRF1 MBD2 ctr: human UHRF1 methylated DNA binding inhibitors; Q96T88; UHRF1 binding to methylated oligo, TR-FRET; inhibition, % at 4.4 µM; 0.75% of 370,000 active; AID 687016; in the data active = inhibition above about 21%;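 note: UHRF1 SRA domain binding a hemimethylated CpG hairpin DNA probe; 0% = median of test compound wells and 100% = reference inhibitor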
The depositor's hits bear a star; ? = inconclusive; · = no result given. Hits are enriched below; roughly 2.5% of the tested compounds scored in any of these assays.

SMILES | Pemphigus Ab inh | SUMO1 PPI mod | NS3 helicase inh | DNMT1 inh | MBD2 DNA inh | UHRF1 MBD2 ctr
CCO/C(C)=N/Oc1cnc2ccccc2c1 | · | 6.4 | · | 2.9 | 0.6 | -2.3
O=C(COC(=O)c1ccccc1Nc1ccccc1)NCc1ccco1 | 66.6 | 1.7 | 8.2 | -2.2 | -1.1 | 20.9*
COc1cc2c(cc1OC)CN(c1nc(CN3CCCC3)nc3sc(C)c(C)c13)CC2 | · | 2.1 | -18.3 | -8.8 | 3.5 | 33.9*
COCCCNC(=O)CS(=O)Cc1nc(-c2ccccc2C)oc1C (stereo not given) | 104.9 | -0.6 | -3.4 | -0.7 | -1.6 | 1.2
O=C(O)c1ccc(S(=O)(=O)c2ccc3c(c2)C(=O)N(c2ccc(O)cc2)C3=O)cc1 | 93.4 | -13.9 | -3.3 | 1.2 | -8.8 | 6.1
Cc1cc2cc3c(cc2nc1SCC(=O)Nc1ccccc1)CCC3 | 94.8 | -4.0 | 1.0 | 7.6 | -5.0 | -0.1
Cc1cccc(-c2nnn3c2nc(NCCc2ccc(S(N)(=O)=O)cc2)c2ccccc23)c1 | 107.3 | -16.5 | 5.7 | 42.3 | 7.5 | 4.8
CC1CCCCN1CCCNC(=O)c1ccc2c(=O)n(CCc3ccccc3)c(=O)[nH]c2c1 (stereo not given) | 107.5 | 3.9 | -10.3 | -1.6 | 7.8 | 1.1
CC(C)CCCCCCCCCCCCC(=O)NCC(=O)NC1C(C)OC(Nc2ncnc3nc[nH]c23)C(O)C1O (stereo not given) | 97.0 | 11.6 | · | 93.8* | -4.9 | 1.4
O=C1Nc2ccccc2/C1=C/c1cnc(-c2ccccc2)[nH]1 | 168.9 | 42.5* | -10.6 | 26.8 | 3.4 | -2.4
CN(C)c1ccc(CNc2ccccn2)cc1 | 111.3 | -2.0 | 7.7 | 2.4 | 0.1 | -0.3
O=C(Nc1ccccc1-c1ccccc1)c1ccccc1 | 100.1 | -0.4 | 2.0 | 1.8 | -3.3 | 1.4
Cn1nc(-c2ccccc2)cc1NC(=O)Nc1ccccc1F | 93.3 | 6.3 | 15.0 | 4.2 | -2.4 | 68.4*
CCCn1c(-c2cccs2)nc2ccccc21 | 108.9 | -1.6 | -4.9 | 2.4 | -3.9 | -2.8
Cc1nn(C)c(C)c1C1C(C#N)=C(N)OC2=C1C(=O)CCC2 (stereo not given) | 99.3 | -0.7 | 9.3 | -4.7 | 9.3 | 21.4*
Cn1c(CCN2CCOCC2)nc2cc(NC(=O)COc3ccc([N+](=O)[O-])cc3)ccc21 | 99.9 | -14.1 | 4.4 | 2.3 | 1.0 | 0.5
Cc1ccc(S(=O)(=O)NCC(=O)OCC(=O)c2cccs2)cc1 | 42.7* | 30.3 | 8.0 | 2.1 | 1.6 | 1.6
COc1ccc(C)cc1-n1cnc2sc(C)c(C)c2c1=O | 95.6 | -0.7 | · | 6.5 | 0.5 | 5.4
Cc1ccc(/C=C2/Sc3ccc(C(=O)N4CCN(c5ccccn5)CC4)cc3NC2=O)cc1 | 108.8 | -4.7 | -29.0 | -5.1 | 0.3 | -0.9
COc1cc2c(C#N)c(N3CCOCC3)nc(N)c2c(N)n1 | 103.5 | 15.9 | 1.6 | 36.0 | -1.2 | -11.0
CCn1c(-c2csc(-c3ccccc3)n2)n[nH]c1=S | -34.0* | -2.6 | -7.1 | 1.3 | 1.0 | 0.2
FC(F)(F)c1cc(Cl)c2nc(-c3ccco3)c(Cc3ccccc3C(F)(F)F)n2c1 | · | 7.3 | · | · | 5.3 | 21.1*
CCCCN(C(=O)c1ccc(Cl)c([N+](=O)[O-])c1)c1c(N)n(CCC)c(=O)[nH]c1=O | 99.1 | -7.9 | -0.5 | 0.3 | 0.1 | 28.9*
O=c1c2ccccc2sn1-c1ccc(S(=O)(=O)N2CCCC2)cc1 | 61.8* | 9.4 | -2.9 | -1.7 | -9.0 | -5.3
CCOC(=O)c1c(C)oc2c1c(C=NCCO)c(O)c1ccccc12 | 103.0 | 45.7* | 3.0 | 10.2 | 3.1 | -2.2
SMILES | Pemphigus Ab inh | SUMO1 PPI mod | NS3 helicase inh | DNMT1 inh | MBD2 DNA inh | UHRF1 MBD2 ctr
O=C(Nc1ccc(NC(=O)c2cc([N+](=O)[O-])ccc2N2CCOCC2)cc1)c1cccs1 | 95.0 | -11.5 | -2.0 | -4.4 | 8.6 | 22.7*
NC(=O)c1nc(N2CCOCC2)nc(N2CCOCC2)n1 | 101.1 | 1.5 | -2.6 | 4.0 | -1.8 | 37.1*
Cc1sc(NC(=O)c2ccccc2F)c(CN2CCCCC2C)c1C (stereo not given) | 108.9 | 2.4 | 1.5 | -13.9 | -3.9 | -4.8
O=C(CN1CCN(c2nc(-c3ccc(Cl)cc3)cs2)CC1)NCc1ccco1 | 102.5 | -6.9 | -6.0 | -12.4 | -5.6 | 0.1
COc1ccc(C(C)=O)c2c1OCCO2 | 105.7 | -0.8 | -2.6 | -1.8 | -0.3 | 53.6*
Fc1ccc(Cn2nnnc2CN2CCN(C3CCCCC3)CC2)cc1 | 102.3 | -2.4 | 0.2 | -2.8 | -3.8 | 47.6*
COc1ccc(N2Cc3ccccc3/C2=N\C(=O)Nc2ccccc2)cc1 | 97.6 | -8.1 | -3.4 | -0.4 | 2.3 | 22.4*
CCCc1cc2c(OC(=O)CC)c(-c3ccc(C(=O)OCC)o3)c(=O)oc2cc1OC | 95.8 | -3.4 | 26.5 | 4.8 | 10.3 | 24.2*
CC1CCN(S(=O)(=O)c2ccc(C(=O)N3CCCC3C(=O)O)cc2)CC1 (stereo not given) | 103.0 | 3.5 | · | 0.9 | 2.5 | 57.5*
CC(CCc1ccccc1)NC(=O)CN1CCc2ccccc2C1 (stereo not given) | 105.9 | -0.9 | -6.1 | 3.2 | 2.5 | 22.4*
COc1ccc(S(=O)(=O)c2c(N)n(Cc3ccco3)c3nc4ccccc4nc23)cc1 | 91.9 | 40.6* | 35.2 | 97.9* | 1.9 | -0.4
CCOc1ccccc1OCCCC(=O)Nc1cccc(S(=O)(=O)N2CCOCC2)c1 | 95.1 | 4.1 | · | 2.2 | 3.1 | -4.4
O=C(NC(Cc1ccccc1)C(=O)O)/C(=C\c1ccc(Cl)cc1)NC(=O)c1ccccc1 (stereo not given) | 98.8 | -1.5 | 5.8 | 1.1 | -2.5 | 28.0*
O=C(c1c[nH]c2ccc(F)cc2c1=O)N1CCCCCC1 | 103.2 | -5.7 | -4.7 | 1.0 | 4.4 | -3.0
CCOc1ccc(-c2noc(CCC(=O)NCC3CCCO3)n2)cc1OC (stereo not given) | 93.8 | 3.0 | 15.4 | -1.7 | -1.7 | -2.0
CC(=O)N1c2ccccc2C2(O)N=C(C)SC12 (stereo not given) | 108.5 | -1.7 | 2.7 | -7.4 | · | ·
O=C(O)c1nccnc1C(=O)Nc1ccccc1N1CCOCC1 | · | 1.4 | -2.2 | -5.9 | 4.8 | 1.0
O=C(c1ccc2c(c1)OCO2)N(CC1CCCO1)C1(C(=O)NC2CCCC2)CCCCC1 (stereo not given) | 73.5 | -1.4 | 2.9 | 2.9 | 1.5 | -0.5
CC#CC#Cc1cccc(=O)o1 | 124.9 | -14.5 | 3.8 | 56.5* | 2.8 | -0.8
Cc1c(N2C(=O)CSC2c2ccccc2)c(=O)n(-c2ccccc2)n1C (stereo not given) | 106.0 | 4.6 | 5.4 | -1.1 | -1.4 | 2.4
CN1CCC(N(C)C(=S)Nc2ccc(SC(F)F)cc2)CC1 | 95.2 | 3.2 | -7.1 | -0.1 | 6.0 | 6.0
CCc1ccccc1Nc1nc(N)nc(COC(=O)CCNS(=O)(=O)c2ccccc2)n1 | 105.0 | 0.7 | · | -5.8 | -0.8 | 2.4
NNC(=O)Cn1c(-c2ccccc2)cc2ccccc21 | 100.9 | 0.7 | -4.8 | 0.1 | 5.2 | -0.8
Cc1[nH]n(-c2ccccc2)c(=O)c1-c1ccccc1 | 99.3 | 0.7 | -2.0 | -1.2 | 1.0 | 0.2
